Test results published in ChEMBL document CHEMBL1765065, “Pro-soft Val-boroPro: a strategy for enhancing in vivo performance of boronic acid inhibitors of serine proteases” (J Med Chem, 2011).
Active and inactive are the calls of the source. The rule behind the calls is not given here. Starred links: 1 amine or outer side, 2 acyl side, 3 side chain; linkers in the order of their positions; H or OH if unused. Residues, ends and D or L forms follow the SMILES beside them. *: point of attachment. Suc = O=C(CCC(=O)[*:2])[*:1]; boroPro = OB(O)[C@@H]1CCCN1*

Legend:
Dipeptidyl peptidase 4 [1] = target: T1, Dipeptidyl peptidase 4 (Homo sapiens, UniProt P27487); assay: Inhibition of DDP4
Summary of the method: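 Purified DPPIV (~1 nM) in 0.1 M HEPES, 0.14 M NaCl, pH 7.4 or 8.0, at 25 or 37 °C. Inhibitor (10^-5 to 10^-11 M) preincubated 10 min with enzyme before 0.3 mM H-Ala-Pro-pNA; A410 read. Stocks made in HCl pH 2.0 or buffer pH 7.4/8.0 and diluted just before use.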
Target sequence in this assay (P27487 whole entry, looked up): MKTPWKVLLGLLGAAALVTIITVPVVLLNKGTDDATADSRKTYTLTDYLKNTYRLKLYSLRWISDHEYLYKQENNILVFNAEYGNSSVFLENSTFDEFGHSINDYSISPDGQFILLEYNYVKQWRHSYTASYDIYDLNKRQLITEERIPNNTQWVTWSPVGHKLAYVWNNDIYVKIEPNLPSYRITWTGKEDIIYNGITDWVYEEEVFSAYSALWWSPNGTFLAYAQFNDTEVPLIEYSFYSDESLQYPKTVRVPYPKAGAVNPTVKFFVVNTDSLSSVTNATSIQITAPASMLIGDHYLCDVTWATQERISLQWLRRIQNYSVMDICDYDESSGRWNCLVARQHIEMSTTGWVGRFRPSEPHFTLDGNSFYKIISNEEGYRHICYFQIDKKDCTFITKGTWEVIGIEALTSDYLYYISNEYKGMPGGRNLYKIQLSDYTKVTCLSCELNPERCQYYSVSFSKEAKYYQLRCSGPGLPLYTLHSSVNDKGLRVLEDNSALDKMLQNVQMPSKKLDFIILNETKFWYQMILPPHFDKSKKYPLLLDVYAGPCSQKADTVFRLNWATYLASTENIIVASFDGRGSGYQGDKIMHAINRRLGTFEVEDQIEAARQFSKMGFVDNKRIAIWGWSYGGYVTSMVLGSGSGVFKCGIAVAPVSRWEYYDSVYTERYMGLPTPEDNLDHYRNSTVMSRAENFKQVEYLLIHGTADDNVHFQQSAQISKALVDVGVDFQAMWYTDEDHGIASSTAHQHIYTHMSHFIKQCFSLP

[2] = Inhibition of alpha-chymotrypsin
Dipeptidyl peptidase 4 [3] = target: T1, Dipeptidyl peptidase 4; assay: Inhibition of DDP4 at pH 7.4 preincubated with alpha-chymotrypsin up to 8 hrs
Summary of the method: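 Prodrug preincubated with 0.1 mM α-chymotrypsin for 0, 0.5, 1, 2, 4, 6 or 24 h before purified DPPIV was added. The DPPIV assay then followed: 0.3 mM H-Ala-Pro-pNA, A410, HEPES/NaCl buffer.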
Target sequence in this assay (P27487 whole entry): as the sequence (P27487 whole entry, looked up) above

Mus musculus [4] = assay: Antidiabetic activity in po dosed C57BL/KS01HSDLeprdb mouse assessed as decrease in serum glucose AUC level by oral glucose tolerance test; format: functional, organism-based
Summary of the method: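 Diabetic male C57BL/KS01HSDLeprdb mice (nondiabetic C57BL/6NHHsd as comparison) acclimated 3 weeks and fasted 4 h. Given 0.0025, 0.01, 0.025 or 0.05 mg/kg free-inhibitor equivalent by oral gavage; vehicle H2O. Oral glucose 1 g/kg given 3 h post-dose. Glucometer blood glucose at predose, 15, 30, 60, 120 and 240 min (5 mice/group); AUC.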

Mus musculus [5] = assay: Antidiabetic activity in C57BL/KS01HSDLeprdb mouse assessed as decrease in serum glucose AUC level at 0.5 mg/kg, po by oral glucose tolerance test; format: functional, organism-based; set-up: dose 0.5 mg/kg
[6] = (§1) Toxicity in po dosed Fisher rat assessed as mortality measured up to 24 hrs; format: organism-based; settings: Fisher, in vivo
[7] = Chemical stability of the compound assessed as half life at physiological pH; format: physicochemical
Mus musculus [8] = assay: DDP4-mediated pro-drug activation in ip dosed CD26 -/- mouse assessed as pro-drug level in serum by LC/MS analysis; format: organism-based; settings: in vivo
Summary of the method: (§2)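 Wild-type C57BL/6 (CD26+/+) or DPPIV knockout (CD26-/-) mice, 3 per group, acclimated ≥1 week. Given 50 μg ip in PBS. Blood taken by cardiac puncture after 5 min and treated with 10% TCA. Supernatant intact prodrug quantified by reverse-phase HPLC-MS base peak chromatograms.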

Dipeptidyl peptidase 4 [9] = target: T1, Dipeptidyl peptidase 4; assay: Inhibition of DDP4 at pH 2 preincubated for 10 mins
Target sequence in this assay (P27487 whole entry): as the sequence (P27487 whole entry, looked up) above

Mus musculus [10] = assay: DDP4-mediated pro-drug activation in ip dosed wild type C57BL/6 mouse assessed as pro-drug level in serum by LC/MS analysis; format: organism-based; settings: in vivo; summary of the method: as §2
Rattus norvegicus = assay: as §1; format: organism-based; settings: in vivo, 24 h
[11] = Effect on pro-drug activation assessed as Chg-Pro formation by mass spectrometry; format: physicochemical
Summary of the method: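 Prodrug (10 mM stock) incubated with purified DPPIV (2 μM stock) or no enzyme in 0.1 M HEPES, 0.14 M NaCl, pH 8.0, for 10 min at 25 °C. Desalted on C18 and lyophilized. Chg-Pro detected by reverse-phase HPLC-MS scanning its m/z; Chg-Pro was the reference.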

Dipeptidyl peptidase 4 [12] = target: T1, Dipeptidyl peptidase 4; assay: Inhibition of DDP4 at pH 7.4 preincubated for 10 mins
Target sequence in this assay (P27487 whole entry): as the sequence (P27487 whole entry, looked up) above

Q: With `C[C@H](NC(=O)CCC(=O)O)C(=O)N[C@@H](C)C(=O)N1CCC[C@H]1C(=O)N[C@@H](Cc1ccccc1)C(=O)N[C@@H](C)C(=O)N1CCC[C@H]1B(O)O` (Suc-AAPFA-boroPro) as the compound, how does the inhibition (Dipeptidyl peptidase 4 [1]) read?
A: inactive

Q: And the inhibition [2]?
A: inactive

Q: What about the IC50 (Dipeptidyl peptidase 4 [3]) of the same compound?
A: 0.7 nM

Q: Which Activity (Mus musculus [4]) does the source give for `CC(C)[C@H](N)C(=O)N1CCC[C@H]1B(O)O` [TALABOSTAT] here?
A: Dose-dependent effect

Q: And the Activity (Mus musculus [5])?
A: inactive

Q: What about the LD50 at 24 h [6] of the same compound?
A: 0.5 mg/kg

Q: For `CC(=O)N[C@H](C(=O)N1CCC[C@H]1B(O)O)C(C)C`, which half-life [7] is on record?
A: 30 min

Q: For `CC(C)[C@H](NC(=O)[C@@H]1CCCN1C(=O)[C@@H](N)C1CCCCC1)C(=O)N1CCC[C@H]1B(O)O`, which Activity (Mus musculus [8]) is on record?
A: Active

Q: And the IC50 (Dipeptidyl peptidase 4 [9])?
A: 20 nM

Q: And the Activity (Mus musculus [10])?
A: Not Active

Q: What about the Activity (Mus musculus [4]) of the same compound?
A: Dose-dependent effect

Q: And the Activity (Mus musculus [5])?
A: Active

Q: What about the Activity (Rattus norvegicus) of the same compound?
A: Non-toxic

Q: What about the Activity [11] of the same compound?
A: Not Active

Q: What about the IC50 (Dipeptidyl peptidase 4 [12]) of the same compound?
A: 19 nM

Q: Which IC50 (Dipeptidyl peptidase 4 [9]) does the source give for `C[C@H](NC(=O)[C@@H]1CCCN1C(=O)[C@@H](N)Cc1ccccc1)C(=O)N1CCC[C@H]1B(O)O` here?
A: 8.3 nM

Q: And the IC50 (Dipeptidyl peptidase 4 [12])?
A: 7 nM
